Values after ≈ are worked out from the molar mass of the structure shown.
Columns and labels:
[1] = steady-state volume of distribution was evaluated in male Dawley rats; format: ADME, organism-based; details: Sprague-Dawley, rat, in vivo, read-out: Vss
Procedure, shortened: (§1)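 Single intravenous or oral doses were given to male Sprague-Dawley rats (n = 3), with plasma sampled to give Cmax and tmax. Vss was calculated as dose·AUMC/AUC², clearance as dose/AUC, and F as (AUC/dose)po/(AUC/dose)iv × 100, assuming linear PK. t1/2β is the harmonic mean terminal half-life. The oral entries show the iv half-life because the po half-life was not calculable.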

[2] = terminal disposition half-life was evaluated in male Dawley rats at 9.9 mg/kg when taken intravenously; format: ADME, organism-based; parameters: dose 9.9 mg/kg, route intravenous; details: Sprague-Dawley, rat, in vivo, iv; procedure, shortened: as §1
[3] = terminal disposition half-life was evaluated in male Dawley rats at a dose of 42.9 mg/kg when taken peroral; format: ADME, organism-based; parameters: dose 42.9 mg/kg, route oral; details: Sprague-Dawley, rat, in vivo, po; procedure, shortened: as §1
[4] = Absolute oral bioavailability was evaluated n male Dawley rats at a dose of 42.9 mg/kg when taken peroral; format: ADME, organism-based; details: Sprague-Dawley, rat, in vivo; procedure, shortened: as §1
Haemophilus influenzae = test: The compound was evaluated for its anti-bacterial activity against Haemophilus influenzae UC 30063; format: functional
Procedure, shortened: (§2)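 MICs were determined by standard agar dilution against a panel of Gram-positive and Gram-negative isolates.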

Moraxella catarrhalis = test: The compound was evaluated for its anti-bacterial activity against Moraxella catarrhalis UC 30610; format: functional; procedure, shortened: as §2
Rattus norvegicus [5] = test: Dawley rats 9.9 mg/kg when taken intravenously; format: functional; details: route intravenous; procedure, shortened: as §1
Rattus norvegicus [6] = test: Dawley rats at a dose of 42.9 mg/kg when taken peroral; format: functional; details: route oral; procedure, shortened: as §1
[7] = Cmax was evaluated in male Dawley rats at a dose of 42.9 mg/kg when taken perorally; format: ADME, organism-based; parameters: dose 42.9 mg/kg, route oral; details: Sprague-Dawley, rat, in vivo, po; procedure, shortened: as §1
[8] = Cmax was evaluated in male Dawley rats at a dose of 9.9 mg/kg when taken intravenously; format: ADME, organism-based; parameters: dose 9.9 mg/kg, route intravenous; details: Sprague-Dawley, rat, in vivo, iv; procedure, shortened: as §1
Rattus norvegicus [9] = test: tmax was evaluated in male Dawley rats at a dose of 42.9 mg/kg when taken perorally; format: functional, organism-based; parameters: dose 42.9 mg/kg; procedure, shortened: as §1
[10] = tested on: Staphylococcus epidermidis; test: The compound was evaluated for its anti-bacterial activity against methicillin resistant Staphylococcus epidermidis; format: functional
Procedure, shortened: (§3)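 MIC determined in vitro by standard agar dilution against bacterial isolates.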

Staphylococcus aureus [11] = test: The compound was evaluated for its anti-bacterial activity against methicillin resistant Staphylococcus aureus; format: functional; procedure, shortened: as §3
Staphylococcus aureus [12] = test: The compound was evaluated for its anti-bacterial activity against methicillin susceptible Staphylococcus aureus; format: functional; procedure, shortened: as §3
Streptococcus pneumoniae [13] = test: The compound was evaluated for its control effective dose against Streptococcus pneumoniea UC 15087; format: functional
Streptococcus pneumoniae [14] = test: The compound was evaluated for its effective dose against Streptococcus pneumoniea UC 15087; format: functional
Streptococcus pneumoniae [15] = test: The compound was evaluated for its anti-bacterial activity against Streptococcus pneumoniae UC 9912; format: functional; procedure, shortened: as §2
Staphylococcus aureus [16] = test: The compound was evaluated for its control effective dose against Staphylococcus aureus UC 9213; format: functional
Staphylococcus aureus [17] = test: The compound was evaluated for its effective dose against Staphylococcus aureus UC 9213; format: functional
Enterococcus faecalis = test: The compound was evaluated for its anti-bacterial activity against Enterococcus faecalis UC 9217; format: functional; procedure, shortened: as §2
[18] = terminal disposition half-life was evaluated in male Dawley rats at a dose of 46.8 mg/kg when taken peroral; format: ADME, organism-based; parameters: dose 46.8 mg/kg, route oral; details: Sprague-Dawley, rat, in vivo, po; procedure, shortened: as §1
[19] = Steady-state volume of distribution was evaluated in male Dawley rats at a dose of 9.0 mg/kg when taken intravenously; format: ADME, organism-based; parameters: dose 9 mg/kg, route intravenous; details: Sprague-Dawley, rat, in vivo, iv, read-out: Vss; procedure, shortened: as §1
[20] = Absolute oral bioavailability was evaluated n male Dawley rats at a dose of 46.8 mg/kg when taken peroral; format: ADME, organism-based; details: Sprague-Dawley, rat, in vivo; procedure, shortened: as §1
Rattus norvegicus [21] = test: Dawley rats at a dose of 46.8 mg/kg when taken peroral; format: functional; details: route oral; procedure, shortened: as §1
Rattus norvegicus [22] = test: Dawley rats at a dose of 9.0 mg/kg when taken intravenously; format: functional; details: route intravenous; procedure, shortened: as §1
[23] = Cmax was evaluated in male Dawley rats at a dose of 46.8 mg/kg when taken perorally; format: ADME, organism-based; parameters: dose 46.8 mg/kg, route oral; details: Sprague-Dawley, rat, in vivo, po; procedure, shortened: as §1
[24] = Cmax was evaluated in male Dawley rats at a dose of 9.0 mg/kg when taken intravenously; format: ADME, organism-based; parameters: dose 9 mg/kg, route intravenous; details: Sprague-Dawley, rat, in vivo, iv; procedure, shortened: as §1
[25] = tmax was evaluated in male Dawley rats at a dose of 46.8 mg/kg when taken perorally; format: ADME, organism-based; parameters: dose 46.8 mg/kg, route oral; details: Sprague-Dawley, rat, in vivo, po; procedure, shortened: as §1
[26] = terminal disposition half-life was evaluated in male Dawley rats at a dose of 9.0 mg/kg when taken intravenously; format: ADME, organism-based; parameters: dose 9 mg/kg, route intravenous; details: Sprague-Dawley, rat, in vivo, iv; procedure, shortened: as §1
[27] = Steady-state volume distribution was evaluated in male Dawley rats at a dose of 10 mg/kg when taken intravenously; format: ADME, organism-based; parameters: dose 10 mg/kg, route intravenous; details: Sprague-Dawley, rat, in vivo, iv, read-out: Vss
Rattus norvegicus [28] = test: Dawley rats at a dose of 10 mg/kg when taken intravenously; format: functional; details: route intravenous
[29] = Cmax was evaluated in male Dawley rats at a dose of 25 mg/kg when taken perorally; format: ADME, organism-based; parameters: dose 25 mg/kg, route oral; details: Sprague-Dawley, rat, in vivo, po
Rattus norvegicus [30] = test: tmax was evaluated in male Dawley rats at a dose of 25 mg/kg when taken perorally; format: functional, organism-based; parameters: dose 25 mg/kg

| Compound | MIC (Haemophilus influenzae) [µg/mL] | MIC (Moraxella catarrhalis) [µg/mL] | MIC [10] [µg/mL] | MIC (Staphylococcus aureus [11]) [µg/mL] | MIC (Staphylococcus aureus [12]) [µg/mL] | MIC (Streptococcus pneumoniae [15]) [µg/mL] | ED50 (Staphylococcus aureus [16]) [mg/kg/day] | ED50 (Staphylococcus aureus [17]) [mg/kg/day] | MIC (Enterococcus faecalis) [µg/mL] | other results |
| --- | --- | --- | --- | --- | --- | --- | --- | --- | --- | --- |
| CC(=O)NC[C@H]1CN(c2ccc(-n3ccc(C#N)c3)c(F)c2)C(=O)O1 | 4 (≈ 11.7 µM) | 1 (≈ 2.92 µM) | < 0.125 | 0.25 (≈ 0.73 µM) | 0.5 (≈ 1.46 µM) | < 0.125 | 4 | 1.9 | 0.25 (≈ 0.73 µM) | Vd [1]: 0.52 L/kg; half-life [2]: 5.15 h; half-life [3]: 5.14 h; bioavailability [4]: 92%; CL/F (Rattus norvegicus [5]): 1.18 mL/min/kg; CL/F (Rattus norvegicus [6]): 1.43 mL/min/kg; Cmax [7]: 31 µM; Cmax [8]: 26.1 µM; Tmax (Rattus norvegicus [9]): 10 h; ED50 (Streptococcus pneumoniae [13]): 1.4 mg/kg/day; ED50 (Streptococcus pneumoniae [14]): 0.6 mg/kg/day |
| CN[C@H](CC(C)C)C(=O)N[C@H]1C(=O)N[C@@H](CC(N)=O)C(=O)N[C@H]2C(=O)N[C@H]3C(=O)N[C@H](C(=O)N[C@H](C(=O)O)c4cc(O)cc(O)c4-c4cc3ccc4O)[C@H](O)c3ccc(c(Cl)c3)Oc3cc2cc(c3O[C@@H]2O[C@H](CO)[C@@H](O)[C@H](O)[C@H]2O[C@H]2C[C@](C)(N)[C@H](O)[C@H](C)O2)Oc2ccc(cc2Cl)[C@H]1O [VANCOMYCIN] | > 32 | > 32 |  |  |  | 0.5 (≈ 0.345 µM) |  |  |  |  |
| CC(=O)NC[C@H]1CN(c2ccc(N3CCN(C(=O)CO)CC3)c(F)c2)C(=O)O1 [EPEREZOLID] | 16 (≈ 40.6 µM) | 8 (≈ 20.3 µM) | 0.5 (≈ 1.27 µM) | 1 (≈ 2.54 µM) | 4 (≈ 10.1 µM) | 0.5 (≈ 1.27 µM) |  |  | 2 (≈ 5.07 µM) |  |
| CC(=O)NC[C@H]1CN(c2ccc(-n3ccc(C=O)c3)c(F)c2)C(=O)O1 | 2 (≈ 5.79 µM) | 1 (≈ 2.9 µM) | < 0.125 | 0.25 (≈ 0.724 µM) | 0.25 (≈ 0.724 µM) | < 0.125 | 1.7 | >20 | 0.25 (≈ 0.724 µM) |  |
| CC(=O)NC[C@H]1CN(c2ccc(-n3cc(C(N)=O)cn3)c(F)c2)C(=O)O1 | > 16 | > 16 | 4 (≈ 11.1 µM) |  | > 16 | 0.5 (≈ 1.38 µM) |  |  | > 16 |  |
| CC(=O)NC[C@H]1CN(c2ccc(-n3ccc(/C=N\O)c3)c(F)c2)C(=O)O1 | 4 (≈ 11.1 µM) | 1 (≈ 2.78 µM) | 0.25 (≈ 0.694 µM) | 0.5 (≈ 1.39 µM) | 1 (≈ 2.78 µM) | < 0.125 | 2.6 | 5.5 | 0.5 (≈ 1.39 µM) |  |
| CCOC(=O)c1cnn(-c2ccc(N3C[C@H](CNC(C)=O)OC3=O)cc2F)c1 | > 16 | > 16 | 2 (≈ 5.12 µM) | 4 (≈ 10.2 µM) | 4 (≈ 10.2 µM) | 1 (≈ 2.56 µM) |  |  | 4 (≈ 10.2 µM) |  |
| CC(=O)NC[C@H]1CN(c2ccc(-n3cc(C#N)cn3)c(F)c2)C(=O)O1 | 4 (≈ 11.7 µM) | 2 (≈ 5.83 µM) | < 0.125 | 0.5 (≈ 1.46 µM) | 0.5 (≈ 1.46 µM) | < 0.125 | 3.3 | 1.2 | 0.5 (≈ 1.46 µM) | half-life [18]: 5.35 h; Vd [19]: 0.43 L/kg; bioavailability [20]: 80%; CL/F (Rattus norvegicus [21]): 1.25 mL/min/kg; CL/F (Rattus norvegicus [22]): 1.04 mL/min/kg; Cmax [23]: 29.4 µM; Cmax [24]: 29.2 µM; Tmax [25]: 4 h; ED50 (Streptococcus pneumoniae [13]): 3.2 mg/kg/day; ED50 (Streptococcus pneumoniae [14]): 0.35 mg/kg/day; half-life [26]: 5.35 h |
| CC(=O)NC[C@H]1CN(c2ccc(N3CCOCC3)c(F)c2)C(=O)O1 [LINEZOLID] | 16 (≈ 47.4 µM) | 8 (≈ 23.7 µM) | 1 (≈ 2.96 µM) |  |  |  |  |  |  | Vd [27]: 0.72 L/kg; CL/F (Rattus norvegicus [28]): 10.5 mL/min/kg; Cmax [29]: 15.8 µM; Tmax (Rattus norvegicus [30]): 0.3 h |

Reference: ChEMBL document CHEMBL1131429, “Nitrogen-carbon-linked (azolylphenyl)oxazolidinones with potent antibacterial activity against the fastidious gram-negative organisms Haemophilus influenzae and Moraxella catarrhalis” (J Med Chem, 1998)
